Measured values published in ChEMBL document CHEMBL1649557 (Antimicrob Agents Chemother, 2009).
Converted amounts (≈) assume the structure as drawn. One block for each compound: values may come before it.

How the values were obtained:
Staphylococcus aureus [1] = assay: Antibacterial activity against methicillin-susceptible Staphylococcus aureus using 5x10^4 CFU/ml low inoculum assessed as bacterial growth inhibition at 2 ug/ml; assay type: functional; parameters: scale not given: the % may be the effect or the level left
Outline: (§1)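 98 MSSA clinical isolates from skin/soft tissue infection, hospital-acquired pneumonia, endocarditis and haemodialysis bacteraemia; testers were blinded to clinical data. Broth microdilution in cation-adjusted Mueller-Hinton II broth per CLSI, with inocula of ~5×10^4, 5×10^5, 5×10^6 or 5×10^7 CFU/ml. Inocula were set by optical density and spot-checked by CFU counts. Plates were read at 24 h. Values are the percentage of strains inhibited at each concentration.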

Staphylococcus aureus [2] = assay: Antibacterial activity against methicillin-susceptible Staphylococcus aureus using 5x10^7 CFU/ml high inoculum assessed as bacterial growth inhibition at 64 ug/ml; assay type: functional; parameters: scale not given: the % may be the effect or the level left; outline: as §1
Staphylococcus aureus [3] = assay: Antibacterial activity against methicillin-susceptible Staphylococcus aureus using 5x10^5 CFU/ml standard inoculum assessed as bacterial growth inhibition at <= […] ug/ml; assay type: functional; parameters: scale not given: the % may be the effect or the level left
Staphylococcus aureus [4] = assay: Antibacterial activity against methicillin-susceptible Staphylococcus aureus using 5x10^5 CFU/ml standard inoculum assessed as bacterial growth inhibition at 8 ug/ml; assay type: functional; parameters: scale not given: the % may be the effect or the level left; outline: as §1
Staphylococcus aureus [5] = assay: Antibacterial activity against methicillin-susceptible Staphylococcus aureus using 5x10^6 CFU/ml intermediate inoculum assessed as bacterial growth inhibition at 16 ug/ml; assay type: functional; parameters: scale not given: the % may be the effect or the level left; outline: as §1
Staphylococcus aureus [6] = assay: Antibacterial activity against methicillin-susceptible Staphylococcus aureus using 5x10^6 CFU/ml intermediate inoculum assessed as bacterial growth inhibition at 64 ug/ml; assay type: functional; parameters: scale not given: the % may be the effect or the level left; outline: as §1
Staphylococcus aureus [7] = assay: Antibacterial activity against methicillin-susceptible Staphylococcus aureus using 5x10^4 CFU/ml low inoculum assessed as bacterial growth inhibition at 32 ug/ml; assay type: functional; parameters: scale not given: the % may be the effect or the level left; outline: as §1
Staphylococcus aureus [8] = assay: Antibacterial activity against methicillin-susceptible Staphylococcus aureus using 5x10^6 CFU/ml intermediate inoculum assessed as bacterial growth inhibition at 4 ug/ml; assay type: functional; parameters: scale not given: the % may be the effect or the level left; outline: as §1
Staphylococcus aureus [9] = assay: Antibacterial activity against methicillin-susceptible Staphylococcus aureus using 5x10^5 CFU/ml standard inoculum assessed as bacterial growth inhibition at 2 ug/ml; assay type: functional; parameters: scale not given: the % may be the effect or the level left; outline: as §1
Staphylococcus aureus [10] = assay: Antibacterial activity against methicillin-susceptible Staphylococcus aureus using 5x10^6 CFU/ml intermediate inoculum assessed as bacterial growth inhibition at <= […] ug/ml; assay type: functional; parameters: scale not given: the % may be the effect or the level left
Staphylococcus aureus [11] = assay: Antibacterial activity against methicillin-susceptible Staphylococcus aureus using 5x10^4 CFU/ml low inoculum assessed as bacterial growth inhibition at >= 128 ug/ml; assay type: functional; parameters: scale not given: the % may be the effect or the level left; outline: as §1
Staphylococcus aureus [12] = assay: Antibacterial activity against methicillin-susceptible Staphylococcus aureus using 5x10^7 CFU/ml high inoculum assessed as bacterial growth inhibition at 16 ug/ml; assay type: functional; parameters: scale not given: the % may be the effect or the level left; outline: as §1
Staphylococcus aureus [13] = assay: Antibacterial activity against methicillin-susceptible Staphylococcus aureus using 5x10^4 CFU/ml low inoculum assessed as bacterial growth inhibition at 4 ug/ml; assay type: functional; parameters: scale not given: the % may be the effect or the level left; outline: as §1
Staphylococcus aureus [14] = assay: Antibacterial activity against methicillin-susceptible Staphylococcus aureus using 5x10^7 CFU/ml high inoculum assessed as bacterial growth inhibition at 2 ug/ml; assay type: functional; parameters: scale not given: the % may be the effect or the level left; outline: as §1
[15] = Drug level in bone of methicillin-susceptible Staphylococcus aureus infected human after 60 mins; assay type: ADME, tissue-based, Bone element; conditions: read-out: Drug uptake
Staphylococcus aureus [16] = assay: Antibacterial activity against methicillin-susceptible Staphylococcus aureus using 5x10^4 CFU/ml low inoculum assessed as bacterial growth inhibition at 8 ug/ml; assay type: functional; parameters: scale not given: the % may be the effect or the level left; outline: as §1
Staphylococcus aureus [17] = assay: Antibacterial activity against methicillin-susceptible Staphylococcus aureus using 5x10^5 CFU/ml standard inoculum assessed as bacterial growth inhibition at 4 ug/ml; assay type: functional; parameters: scale not given: the % may be the effect or the level left; outline: as §1
Staphylococcus aureus [18] = assay: Antibacterial activity against methicillin-susceptible Staphylococcus aureus using 5x10^7 CFU/ml high inoculum assessed as bacterial growth inhibition at >= 128 ug/ml; assay type: functional; parameters: scale not given: the % may be the effect or the level left; outline: as §1
Staphylococcus aureus [19] = assay: Antibacterial activity against methicillin-susceptible Staphylococcus aureus using 5x10^5 CFU/ml standard inoculum assessed as bacterial growth inhibition at >= 128 ug/ml; assay type: functional; parameters: scale not given: the % may be the effect or the level left; outline: as §1
Staphylococcus aureus [20] = assay: Antibacterial activity against methicillin-susceptible Staphylococcus aureus using 5x10^5 CFU/ml standard inoculum assessed as bacterial growth inhibition at 16 ug/ml; assay type: functional; parameters: scale not given: the % may be the effect or the level left; outline: as §1
Staphylococcus aureus [21] = assay: Antibacterial activity against methicillin-susceptible Staphylococcus aureus using 5x10^4 CFU/ml low inoculum assessed as bacterial growth inhibition at <= […] ug/ml; assay type: functional; parameters: scale not given: the % may be the effect or the level left
[22] = Drug level in human serum at 1 g, iv after 4 hrs; assay type: ADME, organism-based; conditions: read-out: Drug uptake
Staphylococcus aureus [23] = assay: Antibacterial activity against methicillin-susceptible Staphylococcus aureus using 5x10^4 CFU/ml low inoculum assessed as bacterial growth inhibition at 16 ug/ml; assay type: functional; parameters: scale not given: the % may be the effect or the level left; outline: as §1
Staphylococcus aureus [24] = assay: Antibacterial activity against methicillin-susceptible Staphylococcus aureus using 5x10^6 CFU/ml intermediate inoculum assessed as bacterial growth inhibition at >= 128 ug/ml; assay type: functional; parameters: scale not given: the % may be the effect or the level left; outline: as §1
Staphylococcus aureus [25] = assay: Antibacterial activity against methicillin-susceptible Staphylococcus aureus using 5x10^7 CFU/ml high inoculum assessed as bacterial growth inhibition at 4 ug/ml; assay type: functional; parameters: scale not given: the % may be the effect or the level left; outline: as §1
Staphylococcus aureus [26] = assay: Antibacterial activity against methicillin-susceptible Staphylococcus aureus using 5x10^5 CFU/ml standard inoculum assessed as bacterial growth inhibition at 32 ug/ml; assay type: functional; parameters: scale not given: the % may be the effect or the level left; outline: as §1
Staphylococcus aureus [27] = assay: Antibacterial activity against methicillin-susceptible Staphylococcus aureus using 5x10^6 CFU/ml intermediate inoculum assessed as bacterial growth inhibition at 8 ug/ml; assay type: functional; parameters: scale not given: the % may be the effect or the level left; outline: as §1
Staphylococcus aureus [28] = assay: Antibacterial activity against methicillin-susceptible Staphylococcus aureus using 5x10^6 CFU/ml intermediate inoculum assessed as bacterial growth inhibition at 2 ug/ml; assay type: functional; parameters: scale not given: the % may be the effect or the level left; outline: as §1
Staphylococcus aureus [29] = assay: Antibacterial activity against methicillin-susceptible Staphylococcus aureus using 5x10^7 CFU/ml high inoculum assessed as bacterial growth inhibition at 8 ug/ml; assay type: functional; parameters: scale not given: the % may be the effect or the level left; outline: as §1
Staphylococcus aureus [30] = assay: Antibacterial activity against methicillin-susceptible Staphylococcus aureus using 5x10^6 CFU/ml intermediate inoculum assessed as bacterial growth inhibition at 32 ug/ml; assay type: functional; parameters: scale not given: the % may be the effect or the level left; outline: as §1
Staphylococcus aureus [31] = assay: Antibacterial activity against methicillin-susceptible Staphylococcus aureus using 5x10^7 CFU/ml high inoculum assessed as bacterial growth inhibition at <= […] ug/ml; assay type: functional; parameters: scale not given: the % may be the effect or the level left
Staphylococcus aureus [32] = assay: Antibacterial activity against methicillin-susceptible Staphylococcus aureus using 5x10^7 CFU/ml high inoculum assessed as bacterial growth inhibition at 32 ug/ml; assay type: functional; parameters: scale not given: the % may be the effect or the level left; outline: as §1
Staphylococcus aureus [33] = assay: Antibacterial activity against methicillin-susceptible Staphylococcus aureus using 5x10^5 CFU/ml standard inoculum assessed as bacterial growth inhibition at 64 ug/ml; assay type: functional; parameters: scale not given: the % may be the effect or the level left; outline: as §1
Staphylococcus aureus [34] = assay: Antibacterial activity against methicillin-susceptible Staphylococcus aureus using 5x10^4 CFU/ml low inoculum assessed as bacterial growth inhibition at 64 ug/ml; assay type: functional; parameters: scale not given: the % may be the effect or the level left; outline: as §1
Staphylococcus aureus [35] = assay: Antibacterial activity against methicillin-susceptible and beta-lactamase-producing Staphylococcus aureus Type C using 5x10^7 CFU/ml high inoculum after 24 hrs by CLSI broth microdilution method; assay type: functional
Staphylococcus aureus [36] = assay: Antibacterial activity against methicillin-susceptible and beta-lactamase-negative Staphylococcus aureus ATCC 25923 using 5x10^5 CFU/ml standard inoculum after 24 hrs by CLSI broth microdilution method; assay type: functional; conditions: ATCC 25923, 24 h
Staphylococcus aureus [37] = assay: Antibacterial activity against methicillin-susceptible and beta-lactamase-producing Staphylococcus aureus Type A TX01117 using 5x10^5 CFU/ml standard inoculum after 24 hrs by CLSI broth microdilution method; assay type: functional; conditions: Type A TX01117, 24 h
Staphylococcus aureus [38] = assay: Antibacterial activity against methicillin-susceptible and beta-lactamase-producing Staphylococcus aureus Type A TX01117 using 5x10^7 CFU/ml high inoculum after 24 hrs by CLSI broth microdilution method; assay type: functional; conditions: Type A TX01117, 24 h
Staphylococcus aureus [39] = assay: Antibacterial activity against methicillin-susceptible and beta-lactamase-producing Staphylococcus aureus Type B using 5x10^7 CFU/ml high inoculum after 24 hrs by CLSI broth microdilution method; assay type: functional
Staphylococcus aureus [40] = assay: Antibacterial activity against methicillin-susceptible and beta-lactamase-producing Staphylococcus aureus Type B using 5x10^5 CFU/ml standard inoculum after 24 hrs by CLSI broth microdilution method; assay type: functional
Staphylococcus aureus [41] = assay: Antibacterial activity against methicillin-susceptible and beta-lactamase-negative Staphylococcus aureus ATCC 25923 using 5x10^7 CFU/ml high inoculum after 24 hrs by CLSI broth microdilution method; assay type: functional; conditions: ATCC 25923, 24 h
Staphylococcus aureus [42] = assay: Antibacterial activity against methicillin-susceptible and beta-lactamase-producing Staphylococcus aureus Type C using 5x10^5 CFU/ml standard inoculum after 24 hrs by CLSI broth microdilution method; assay type: functional
Staphylococcus aureus [43] = assay: Antibacterial activity against methicillin-susceptible and beta-lactamase-negative Staphylococcus aureus using 5x10^5 CFU/ml standard inoculum after 24 hrs by CLSI broth microdilution method

concentration at 1 h [15]: 6900 ng/mL
concentration at 4 h [22]: 17000 ng/mL
SMILES: Cc1nnc(SCC2=C(C(=O)O)N3C(=O)[C@@H](NC(=O)Cn4cnnn4)[C@H]3SC2)s1 [CEFAZOLIN]
Activity (Staphylococcus aureus [1]): 0%
Activity (Staphylococcus aureus [2]): 3%
Activity (Staphylococcus aureus [3]): 89%
Activity (Staphylococcus aureus [4]): 0%
Activity (Staphylococcus aureus [5]): 2%
Activity (Staphylococcus aureus [6]): 3%
Activity (Staphylococcus aureus [7]): 0%
Activity (Staphylococcus aureus [8]): 8%
Activity (Staphylococcus aureus [9]): 5%
Activity (Staphylococcus aureus [10]): 33%
Activity (Staphylococcus aureus [11]): 0%
Activity (Staphylococcus aureus [12]): 5%
Activity (Staphylococcus aureus [13]): 0%
Activity (Staphylococcus aureus [14]): 12%
Activity (Staphylococcus aureus [16]): 0%
Activity (Staphylococcus aureus [17]): 6%
Activity (Staphylococcus aureus [18]): 2%
Activity (Staphylococcus aureus [19]): 0%
Activity (Staphylococcus aureus [20]): 0%
Activity (Staphylococcus aureus [21]): 100%
Activity (Staphylococcus aureus [23]): 0%
Activity (Staphylococcus aureus [24]): 0%
Activity (Staphylococcus aureus [25]): 20%
Activity (Staphylococcus aureus [26]): 0%
Activity (Staphylococcus aureus [27]): 2%
Activity (Staphylococcus aureus [28]): 50%
Activity (Staphylococcus aureus [29]): 24%
Activity (Staphylococcus aureus [30]): 1%
Activity (Staphylococcus aureus [31]): 23%
Activity (Staphylococcus aureus [32]): 9%
Activity (Staphylococcus aureus [33]): 0%
Activity (Staphylococcus aureus [34]): 0%

MIC (Staphylococcus aureus [35]): 32 µg/mL (≈ 69.2 µM)
MIC50 (Staphylococcus aureus [35]): 16 µg/mL (≈ 34.6 µM)
MIC90 (Staphylococcus aureus [35]): 32 µg/mL (≈ 69.2 µM)
MIC (Staphylococcus aureus [36]): 0.6 µg/mL (≈ 1.3 µM)
MIC90 (Staphylococcus aureus [36]): 1 µg/mL (≈ 2.16 µM)
MIC (Staphylococcus aureus [37]): 0.5 µg/mL (≈ 1.08 µM)
MIC50 (Staphylococcus aureus [37]): 1 µg/mL (≈ 2.16 µM)
MIC90 (Staphylococcus aureus [37]): 2 µg/mL (≈ 4.32 µM)
MIC (Staphylococcus aureus [38]): 8 µg/mL (≈ 17.3 µM)
MIC50 (Staphylococcus aureus [38]): 4 µg/mL (≈ 8.65 µM)
MIC90 (Staphylococcus aureus [38]): 32 µg/mL (≈ 69.2 µM)
MIC (Staphylococcus aureus [39]): 13.6 µg/mL (≈ 29.4 µM)
MIC50 (Staphylococcus aureus [39]): 8 µg/mL (≈ 17.3 µM)
MIC90 (Staphylococcus aureus [39]): 64 µg/mL (≈ 138 µM)
MIC (Staphylococcus aureus [40]): 1.3 µg/mL (≈ 2.81 µM)
MIC50 (Staphylococcus aureus [40]): 1 µg/mL (≈ 2.16 µM)
MIC90 (Staphylococcus aureus [40]): 4 µg/mL (≈ 8.65 µM)
MIC (Staphylococcus aureus [41]): 0.4 µg/mL (≈ 0.865 µM)
MIC50 (Staphylococcus aureus [41]): 1 µg/mL (≈ 2.16 µM)
MIC90 (Staphylococcus aureus [41]): 1 µg/mL (≈ 2.16 µM)
MIC50 (Staphylococcus aureus [42]): 2 µg/mL (≈ 4.32 µM)
MIC90 (Staphylococcus aureus [42]): 4 µg/mL (≈ 8.65 µM)
MIC50 (Staphylococcus aureus [43]): 1 µg/mL (≈ 2.16 µM)
SMILES: Cn1nnnc1SCC1=C(C(=O)O)N2C(=O)[C@@H](NC(=O)[C@H](O)c3ccccc3)[C@H]2SC1 [CEFAMANDOLE]
